Test results taken from publication PMC9199876 (Clinical and Translational Science, 2022).
Values joined by “and” are separate entries in the source; they are usually repeats but may differ in a detail not shown here. Identical values can stand only once. Like-named read-outs stand apart in the source and are kept apart here.

Tests used:
[1] = test system: MATE2-K; details: in vitro; cited from earlier work
[2] = test system: cytosolic NADPH-dependent reductases; details: in vitro; cited from earlier work
[3] = Safety and tolerability assessment; type: in vivo, humans (healthy adults); details: for Number of participants with TEAEs / TEAE: Abdominal pain, upper / TEAE: Cough / TEAE: Dermatitis contact / TEAE: Gastrointestinal disorders / TEAE: Headache / TEAE: Nasal congestion / TEAE: Nervous system disorders / TEAE: Respiratory, thoracic, and mediastinal disorders / TEAE: Sensory disturbance / TEAE: Sinus congestion / TEAE: Skin and subcutaneous tissue disorders / TEAE: Sneezing: n = 12
How it was run: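 Twelve healthy adults received a single oral 25 mg dose with and without i.v. rifampin 600 mg in crossover. TEAEs were monitored throughout. Vital signs and triplicate 12-lead ECGs were taken at screening (day −28 to −2), predose, and 1, 2, 4, 8 and 48 h post dose in each period. Serum chemistry, hematology and urinalysis were also run. Follow-up included a full physical exam, vital signs and ECG.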

[4] = test system: CYP2B6; details: in vitro, clinically relevant dose (0.06 μM); cited from earlier work
[5] = test system: p-glycoprotein (P-gp); details: in vitro; cited from earlier work
[6] = test system: OATP1B1/1B3; details: in vitro; cited from earlier work
[7] = test system: CYP2C9; details: in vitro, clinically relevant dose (0.06 μM); cited from earlier work
[8] = Phase I two-way crossover study: plasma pharmacokinetics of trazpiroben and M23; type: in vivo, humans (healthy adults); details: for AUC∞, geometric mean (mean CV%) / C max, geometric mean (geometric CV%) / T max, median (min, max) / t 1/2z, mean (SD): plasma trazpiroben; for AUC∞, geometric mean (mean CV%): n = 12
How it was run: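 Open-label crossover in healthy adults fasted ≥10 h: a single oral 25 mg capsule, alone or right after a 30-min i.v. infusion of 600 mg rifampin, with ≥7-day washout. Parent and metabolite were measured by LC-MS/MS (range 0.1–50.0 ng/ml; BLOQ set to zero). Noncompartmental analysis used actual sampling times.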

[9] = test system: CYP2C8; details: in vitro; cited from earlier work
[10] = test system: CYP3A4; details: phase I DDI studies; cited from earlier work
[11] = test system: OAT3; details: at a clinically relevant dose; cited from earlier work
[12] = test system: MATE1; details: at a clinically relevant dose; cited from earlier work
[13] = test system: OAT3; details: in vitro; cited from earlier work
[14] = test system: OAT1; details: in vitro; cited from earlier work
[15] = test system: OCT2; details: at a clinically relevant dose; cited from earlier work
[16] = test system: CYP1A2; details: in vitro, clinically relevant dose (0.06 μM); cited from earlier work
[17] = ref data on file, cited from earlier work
[18] = test system: CYP2D6; details: in vitro, clinically relevant dose (0.06 μM); cited from earlier work
[19] = healthy Japanese individuals; cited from earlier work
[20] = preclinical; cited from earlier work
[21] = test system: OATP1B1/1B3; details: at a clinically relevant dose; cited from earlier work
[22] = cited from earlier work
[23] = test system: CYP2C19; details: in vitro, clinically relevant dose (0.06 μM); cited from earlier work
[24] = test system: OAT1; details: at a clinically relevant dose; cited from earlier work
[25] = single and multiple doses, healthy men and women; cited from earlier work
[26] = test system: CYP isoforms; details: in vitro, clinically relevant dose (0.06 μM); cited from earlier work
[27] = phase II, 51 patients with idiopathic or diabetic gastroparesis; cited from earlier work
[28] = test system: CYP3A; details: in vitro, clinically relevant dose (0.06 μM); cited from earlier work
[29] = oral administration, rats; cited from earlier work
[30] = test system: bile salt export pump; details: at a clinically relevant dose; cited from earlier work
[31] = oral administration, dogs; cited from earlier work
[32] = test system: MATE1; details: in vitro; cited from earlier work
[33] = test system: breast cancer resistance protein (BCRP); details: in vitro; cited from earlier work
[34] = test system: MATE2-K; details: at a clinically relevant dose; cited from earlier work
[35] = test system: OCT2; details: in vitro; cited from earlier work
[36] = test system: OATP1B1/1B3; test: Clinical DDI: effect of single-dose i.v. rifampin; type: in vivo, humans (healthy adults); details: plasma trazpiroben; trazpiroben with rifampin relative to trazpiroben alone
How it was run: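 Healthy fasted adults (n = 12) in a two-way crossover: an oral 25 mg capsule of test compound alone, or given immediately after 600 mg rifampin i.v. over 30 min. Washout was ≥7 days. Plasma parent and metabolite were assayed by validated LC-MS/MS and analysed noncompartmentally. The ANOVA on log-transformed AUC∞ and Cmax gave the LSM difference (B – A), which was exponentiated to give GMRs with 90% CIs.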

[37] = test system: CYP2C8; details: in vitro, clinically relevant dose (0.06 μM); cited from earlier work
[38] = test system: BCRP; details: at a clinically relevant dose; cited from earlier work
[39] = test system: CYP3A4; details: in vitro; cited from earlier work
[40] = trazpiroben 25 mg + rifampin 600 mg
[41] = trazpiroben 25 mg + rifampin 600 mg i.v.
[42] = fasted rats, oral radiolabeled trazpiroben, after 24 h

SMILES: O=C(O)c1cccc(CN2CN(C3CCCCC3)C3(CCN(CCCC(=O)c4ccccc4)CC3)C2=O)c1 [trazpiroben, Trazpiroben]
- substrate of MATE2-K [1]: not a substrate
- share of metabolism via non-CYP cytosolic NADPH-dependent reductases (to M23) [2]: 56.7%
- serum chemistry, hematology, urinalysis, vital signs, and ECG results ([3]; all participants, throughout the study): remained within normal limits
- AE relating to QT prolongation ([3]; current study): no clinically relevant AE relating to QT prolongation
- Number of participants with TEAEs ([3]; overall (both treatments)): 6 (50) n (%)
- TEAE: Abdominal pain, upper ([3]; overall (both treatments)): 1 (8) n (%)
- TEAE: Cough ([3]; overall (both treatments)): 1 (8) n (%)
- TEAE: Dermatitis contact ([3]; overall (both treatments)): 1 (8) n (%)
- TEAE: Gastrointestinal disorders ([3]; overall (both treatments)): 1 (8) n (%)
- TEAE: Headache ([3]; overall (both treatments)): 2 (17) n (%)
- TEAE: Nasal congestion ([3]; overall (both treatments)): 1 (8) n (%)
- TEAE: Nervous system disorders ([3]; overall (both treatments)): 3 (25) n (%)
- TEAE: Respiratory, thoracic, and mediastinal disorders ([3]; overall (both treatments)): 2 (17) n (%)
- TEAE: Sensory disturbance ([3]; overall (both treatments)): 1 (8) n (%)
- TEAE: Sinus congestion ([3]; overall (both treatments)): 1 (8) n (%)
- TEAE: Skin and subcutaneous tissue disorders ([3]; overall (both treatments)): 1 (8) n (%)
- TEAE: Sneezing ([3]; overall (both treatments)): 1 (8) n (%)
- tolerability ([3]; single agent or in combination with rifampin, healthy participants): well‐tolerated
- Number of participants with TEAEs [3, 40]: 2 (17) n (%)
- TEAE: Abdominal pain, upper [3, 40]: 0 (0) n (%)
- TEAE: Cough [3, 40]: 1 (8) n (%)
- TEAE: Dermatitis contact [3, 40]: 0 (0) n (%)
- TEAE: Gastrointestinal disorders [3, 40]: 0 (0) n (%)
- TEAE: Headache [3, 40]: 1 (8) n (%)
- TEAE: Nasal congestion [3, 40]: 1 (8) n (%)
- TEAE: Nervous system disorders [3, 40]: 1 (8) n (%)
- TEAE: Respiratory, thoracic, and mediastinal disorders [3, 40]: 1 (8) n (%)
- TEAE: Sensory disturbance [3, 40]: 0 (0) n (%)
- TEAE: Sinus congestion [3, 40]: 0 (0) n (%)
- TEAE: Skin and subcutaneous tissue disorders [3, 40]: 0 (0) n (%)
- TEAE: Sneezing [3, 40]: 0 (0) n (%)
- Number of participants with TEAEs ([3]; trazpiroben 25 mg alone): 6 (50) n (%)
- TEAE: Abdominal pain, upper ([3]; trazpiroben 25 mg alone): 1 (8) n (%)
- TEAE: Cough ([3]; trazpiroben 25 mg alone): 0 (0) n (%)
- TEAE: Dermatitis contact ([3]; trazpiroben 25 mg alone): 1 (8) n (%)
- TEAE: Gastrointestinal disorders ([3]; trazpiroben 25 mg alone): 1 (8) n (%)
- TEAE: Headache ([3]; trazpiroben 25 mg alone): 2 (17) n (%)
- TEAE: Nasal congestion ([3]; trazpiroben 25 mg alone): 0 (0) n (%)
- TEAE: Nervous system disorders ([3]; trazpiroben 25 mg alone): 3 (25) n (%)
- TEAE: Respiratory, thoracic, and mediastinal disorders ([3]; trazpiroben 25 mg alone): 1 (8) n (%)
- TEAE: Sensory disturbance ([3]; trazpiroben 25 mg alone): 1 (8) n (%)
- TEAE: Sinus congestion ([3]; trazpiroben 25 mg alone): 1 (8) n (%)
- TEAE: Skin and subcutaneous tissue disorders ([3]; trazpiroben 25 mg alone): 1 (8) n (%)
- TEAE: Sneezing ([3]; trazpiroben 25 mg alone): 1 (8) n (%)
- participants reporting contact dermatitis ([3]; trazpiroben alone): 8%
- participants reporting headache ([3]; trazpiroben alone): 17%
- participants reporting sensory disturbance ([3]; trazpiroben alone): 8%
- participants reporting sinus congestion ([3]; trazpiroben alone): 8%
- participants reporting upper abdominal pain ([3]; trazpiroben alone): 8%
- severity of TEAEs ([3]; whole study): mild
- number of TEAEs recorded ([3]; whole study, 12 participants): 10
- deaths, serious AEs, discontinuations due to an AE ([3]; whole study, trazpiroben alone and with rifampin): no deaths, serious AEs, or discontinuations due to an AE
- inhibition of CYP2B6 [4]: does not inhibit
- substrate of p-glycoprotein (P-gp) [5]: substrate
- substrate of OATP1B1/1B3 [6]: substrate
- inhibition of CYP2C9 [7]: does not inhibit
- participants with detectable levels of plasma trazpiroben ([8]; 0.5 h, co-administered with rifampin): all participants
- participants with detectable levels of plasma trazpiroben ([8]; 0.5 h after trazpiroben alone): 92%
- participants with detectable levels of plasma trazpiroben ([8]; 12 h after trazpiroben alone): 92%
- participants with detectable levels of plasma trazpiroben ([8]; 16 h after trazpiroben alone): 42%
- participants with detectable levels of plasma trazpiroben ([8]; 16 h post dose, trazpiroben + rifampin): 83%
- AUC∞, geometric mean (mean CV%) ([8]; single oral trazpiroben 25 mg alone): 32.7 ng*h/ml and 32.68 (23.9) ng*h/ml
- C max, geometric mean (geometric CV%) [8, 41]: 89.62 (68.6) ng/ml
- T max, median (min, max) [8, 41]: 1.002 (0.49, 2.00) h
- t 1/2z, mean (SD) [8, 41]: 2.028 ± 0.3449 h
- C max, geometric mean (geometric CV%) ([8]; trazpiroben 25 mg alone): 14.37 (38.7) ng/ml
- T max, median (min, max) ([8]; trazpiroben 25 mg alone): 1.037 (0.50, 2.00) h
- t 1/2z, mean (SD) ([8]; trazpiroben 25 mg alone): 4.229 ± 3.7897 h
- AUC∞, geometric mean (mean CV%) ([8]; trazpiroben 25 mg oral + rifampin 600 mg i.v.): 168.5 (49.9) ng*h/ml
- CL/F, geometric mean (geometric CV%) [8, 41]: 148.4 (49.9) L/h
- V z/F, geometric mean (geometric CV%) [8, 41]: 428.1 (49.9) L
- CL/F, geometric mean (geometric CV%) ([8]; trazpiroben 25 mg alone): 765.1 (23.9) L/h
- V z/F, geometric mean (geometric CV%) ([8]; trazpiroben 25 mg alone): 3469 (70.7) L
- share of metabolism via CYP2C8 [9]: 11.8%
- sensitivity to CYP3A4 inhibition [10]: relatively insensitive
- inhibitor of OAT3 [11]: not an inhibitor
- inhibitor of MATE1 [12]: not an inhibitor
- substrate of OAT3 [13]: not a substrate
- substrate of OAT1 [14]: not a substrate
- inhibitor of OCT2 [15]: not an inhibitor
- inhibition of CYP1A2 [16]: does not inhibit
- dosed radioactivity excreted in bile ([17]; bile duct cannulated rats): ~ 86%
- dosed radioactivity excreted in feces ([17]; bile duct cannulated rats): 11%
- dosed radioactivity excreted in urine ([17]; bile duct cannulated rats): 5%
- dosed radioactivity excreted in feces [17, 42]: ~ 94%
- dosed radioactivity excreted in urine [17, 42]: 6%
- inhibition of CYP2D6 [18]: does not inhibit
- tolerability [19]: well‐tolerated
- accumulation after repeated doses [20]: minor accumulation
- increase of plasma concentrations with dose [20]: dose‐proportional manner
- inhibitor of OATP1B1/1B3 [21]: not an inhibitor
- accumulation index ([22]; 50 mg twice daily for 5 days): 1.9
- accumulation index ([22]; 100 mg twice daily for 5 days): 1.4
- time to maximum concentration [T max] ([22]; AT-01C study, healthy men and women): ~ 1.1 h
- mean half-life ([22]; AT-01C study): 4 h
- mean apparent oral clearance ([22]; across single-dose groups of 25–300 mg): 600 to 800 L/h
- inhibition of CYP2C19 [23]: does not inhibit
- inhibitor of OAT1 [24]: not an inhibitor
- tolerability [25]: well‐tolerated
- induction of CYP isoforms [26]: does not induce
- safety signals [27]: did not identify any safety signals
- inhibition of CYP3A [28]: does not inhibit
- absolute bioavailability [29]: ~ 20%
- inhibitor of bile salt export pump [30]: not an inhibitor
- absolute bioavailability [31]: ~ 20%
- substrate of MATE1 [32]: not a substrate
- substrate of BCRP [33]: not a substrate
- inhibitor of MATE2-K [34]: not an inhibitor
- substrate of OCT2 [35]: not a substrate
- AUC∞ geometric mean ratio (90% CI) [36]: 5.16 (4.25–6.25) fold
- C max geometric mean ratio (90% CI) [36]: 6.24 (4.62–8.42) fold
- inhibition of CYP2C8 [37]: does not inhibit
- inhibitor of BCRP [38]: not an inhibitor
- share of metabolism via CYP3A4 [39]: 25.8%
